Measurements from ChEMBL document CHEMBL2331513, “Trisubstituted Sulfonamides: a New Chemotype for Development of Potent and Selective CB2 Receptor Inverse Agonists” (ACS Med Chem Lett, 2013).
Calls of active or inactive are those of the source. No cut-off for these calls is given here.

What was measured:
Cannabinoid receptor 2 [1] = molecular target: T1, Cannabinoid receptor 2 (Homo sapiens, UniProt P34972); assay: Displacement of [3H]CP-55940 from human CB2 receptor expressed in CHO cell membranes after 1 hr by scintillation counting analysis
T1 sequence (P34972 whole entry): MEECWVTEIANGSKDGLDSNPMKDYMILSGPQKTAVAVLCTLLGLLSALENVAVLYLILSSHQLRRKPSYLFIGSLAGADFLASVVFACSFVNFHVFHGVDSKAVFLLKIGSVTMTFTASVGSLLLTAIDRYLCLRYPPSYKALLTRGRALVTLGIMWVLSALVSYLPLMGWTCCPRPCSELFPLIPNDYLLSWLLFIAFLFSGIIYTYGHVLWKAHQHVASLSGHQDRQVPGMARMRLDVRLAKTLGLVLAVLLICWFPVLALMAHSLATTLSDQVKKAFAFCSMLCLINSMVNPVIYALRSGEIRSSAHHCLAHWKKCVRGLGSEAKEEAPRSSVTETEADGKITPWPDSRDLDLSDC

Cannabinoid receptor 1 = Cannabinoid receptor 1 (Homo sapiens, UniProt P21554); assay: biochemical; format: cell-based, CHO
Cannabinoid receptor 1, sequence (P21554 whole entry): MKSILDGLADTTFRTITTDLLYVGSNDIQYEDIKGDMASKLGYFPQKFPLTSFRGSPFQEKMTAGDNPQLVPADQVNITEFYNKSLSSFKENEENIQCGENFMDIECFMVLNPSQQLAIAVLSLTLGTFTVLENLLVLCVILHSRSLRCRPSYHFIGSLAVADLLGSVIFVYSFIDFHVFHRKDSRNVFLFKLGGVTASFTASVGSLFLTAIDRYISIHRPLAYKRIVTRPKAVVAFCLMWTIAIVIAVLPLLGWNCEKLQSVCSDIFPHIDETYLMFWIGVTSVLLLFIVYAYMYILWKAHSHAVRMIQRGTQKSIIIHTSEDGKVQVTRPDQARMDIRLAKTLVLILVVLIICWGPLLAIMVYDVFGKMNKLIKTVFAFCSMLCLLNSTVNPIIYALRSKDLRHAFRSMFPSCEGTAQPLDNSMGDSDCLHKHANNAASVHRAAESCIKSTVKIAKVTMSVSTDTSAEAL

Homo sapiens = species on record: Homo sapiens; assay: Selectivity ratio of Ki for human CB1 receptor to Ki for human CB2 receptor
In short: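 Ki at CB1 and CB2 each determined by [3H]CP-55,940 competition binding; selectivity index computed as Ki(CB1)/Ki(CB2).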

Mus musculus = species on record: Mus musculus; assay: Inhibition of RANKL/MCSF-induced osteoclastogenesis in C57BL/6 mouse BM-MNC after 7 days by TRAP staining-based inverted microscopic analysis; format: functional
In short: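 Mouse bone marrow mononuclear cells driven to osteoclasts with mouse RANKL plus M-CSF, compound or vehicle control added; osteoclast formation scored; triplicate, means ± SD.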

Cannabinoid receptor 2 [2] = molecular target: T1, Cannabinoid receptor 2; assay: Inverse agonist activity at human CB2 receptor expressed in CHO cell membranes assessed as inhibition of forskolin-stimulated cAMP production after 45 mins by TR-FRET assay; format: functional, cell-based
In short: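 Functional cAMP readout by LANCE signal in CHO cells stably transfected with human CB2, tested across a concentration range; EC50 from concentration–response; means ± SEM of one representative experiment of two or more, run in duplicate or triplicate.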

Cannabinoid receptor 2 [3] = molecular target: T1, Cannabinoid receptor 2; assay: Binding affinity to CB2 receptor (unknown origin)
In short: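 Radioligand competition binding at CB2 using [3H]CP-55,940 as the labelled ligand; Ki derived from displacement; means ± SEM of at least three experiments, each run in duplicate.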

PBMC = assay: Cytotoxicity against human PBMC at 5 uM after 72 hrs by trypan blue assay; format: cell-based
[4] = Inhibition of RANKL/MCSF-induced osteoclastogenesis in C57BL/6 mouse BM-MNC at 5 uM after 7 days by TRAP staining-based inverted microscopic analysis relative to control; format: functional; design: scale not given: the % may be the effect or the level left
In short: (§1)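 Osteoclast formation assay using mouse bone marrow mononuclear cells stimulated with mouse RANKL plus M-CSF. Compounds were tested at 0.1, 1 and 5 μM, and inhibition was calculated relative to vehicle control. All experiments were run in triplicate and reported as mean ± standard deviation.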

[5] = Inhibition of RANKL/MCSF-induced osteoclastogenesis in C57BL/6 mouse BM-MNC at 1 uM after 7 days by TRAP staining-based inverted microscopic analysis relative to control; format: functional; design: scale not given: the % may be the effect or the level left; in short: as §1
[6] = Inhibition of RANKL/MCSF-induced osteoclastogenesis in C57BL/6 mouse BM-MNC at 0.1 uM after 7 days by TRAP staining-based inverted microscopic analysis relative to control; format: functional; design: scale not given: the % may be the effect or the level left; in short: as §1

Compound | Ki (Cannabinoid receptor 2 [1]) [µM] | Ki (Cannabinoid receptor 1) [µM] | Ratio Ki (Homo sapiens) | other results
CCN(CC)c1ccc(CN(Cc2ccccc2)S(=O)(=O)c2ccc(-c3ccccc3)cc2)cc1 | 0.166 |  |  | 
CCN(CC)c1ccc(CN(Cc2ccccc2)S(=O)(=O)c2ccc(NC(C)=O)cc2)cc1 | 0.47 |  |  | 
CCCCc1ccc(CN(Cc2ccccc2)S(=O)(=O)c2ccc(C)cc2)cc1 | 0.28 |  |  | 
CCN(CC)c1ccc(CN(Cc2ccccc2)S(=O)(=O)c2ccccc2)cc1 | 0.17 |  |  | 
Cc1ccc(S(=O)(=O)N(Cc2ccccc2)Cc2ccc(N(C)C)cc2)cc1 | 0.68 |  |  | 
CCN(CC)c1ccc(CN(Cc2ccc(N(CC)CC)cc2)S(=O)(=O)c2ccc(C)cc2)cc1 | 0.54 |  |  | 
CCN(CC)c1ccc(CN(Cc2ccccc2)S(=O)(=O)c2ccc(OC(F)(F)F)cc2)cc1 | 0.577 |  |  | 
CCN(CC)c1ccc(CN(Cc2ccccc2)S(=O)(=O)Cc2ccccc2)cc1 | 0.262 |  |  | 
CCN(CC)c1ccc(CN(Cc2ccc(Cl)c(Cl)c2)S(=O)(=O)c2ccc(C)cc2)cc1 | 0.39 |  |  | 
CCN(CC)c1ccc(CN(Cc2ccccc2)S(=O)(=O)c2ccc3ccccc3c2)cc1 | 0.19 |  |  | 
CCOc1ccc(CN(Cc2ccccc2)S(=O)(=O)c2ccc(C)cc2)cc1 | 0.23 |  |  | 
Cc1ccc(S(=O)(=O)N(CCc2ccccc2)Cc2ccccc2)cc1 |  |  |  | Ki (Cannabinoid receptor 2 [3]): 0.75 µM
Cc1ccc(S(=O)(=O)N(Cc2ccccc2)Cc2ccc(N(CCCl)CCCl)cc2)cc1 | 0.166 |  |  | 
CCN(CC)c1ccc(CNS(=O)(=O)c2ccc(C)cc2)cc1 | 3.6 |  |  | 
Cc1ccc(S(=O)(=O)N(Cc2ccccc2)Cc2ccc(OC(C)C)cc2)cc1 | 0.174 |  |  | 
CCN(CC)c1ccc(CN(Cc2ccc(Cl)cc2)S(=O)(=O)c2ccc(C)cc2)cc1 | 0.21 |  |  | 
Cc1ccc(S(=O)(=O)N(Cc2ccc(N3CCCCC3)cc2)c2ccccc2)cc1 | 0.31 |  |  | 
Cc1ccc(S(=O)(=O)N(Cc2ccccc2)Cc2ccc(C(C)C)cc2)cc1 | 0.23 |  |  | 
CCN(CC)c1ccc(CN(c2ccccc2)S(=O)(=O)c2ccc(C)cc2)cc1 | 0.0055 | 0.081 | 15 | Activity (PBMC): Non-toxic; Activity [4]: 99.7%; Activity [5]: 83%; Activity [6]: 55%; EC50 (Cannabinoid receptor 2 [2]): 0.0082 µM

The remaining compounds from weak to strong by Ki (Cannabinoid receptor 2 [1]), led by results:

Ki (Cannabinoid receptor 2 [1]) [µM] | Ki (Cannabinoid receptor 1) [µM] | Ratio Ki (Homo sapiens) | Compound | other results
0.15 |  |  | CCN(CC)c1ccc(CN(Cc2ccccc2)Cc2ccccc2)cc1 | 
0.14 |  |  | O=S(=O)(c1ccc(Cl)cc1)N(Cc1ccc(N2CCCCC2)cc1)c1ccccc1 | 
0.13 |  |  | C=CCc1ccc(CN(Cc2ccccc2)S(=O)(=O)c2ccc(C)cc2)cc1 | 
0.13 |  |  | CCCc1ccc(CN(Cc2ccccc2)S(=O)(=O)c2ccc(C)cc2)cc1 | 
0.12 |  |  | CCN(CC)c1ccc(CN(CCc2ccccc2)S(=O)(=O)c2ccc(C)cc2)cc1 | 
0.12 | 2.25 | 20 | CCN(CC)c1ccc(CN(Cc2ccc(F)cc2)S(=O)(=O)c2ccc(C)cc2)cc1 | 
0.102 | 0.93 | 9 | CCN(CC)c1ccc(CN(Cc2ccccc2)S(=O)(=O)c2ccc(F)cc2)cc1 | 
0.094 |  |  | CCN(CC)c1ccc(CN(Cc2ccccc2)S(=O)(=O)c2ccc(OC(C)C)cc2)cc1 | 
0.075 | 0.66 | 9 | CCN(CC)c1ccc(CN(C2CCCCC2)S(=O)(=O)c2ccc(OC)cc2)cc1 | 
0.073 | 0.43 | 6 | CCN(CC)c1ccc(CN(Cc2ccccc2)S(=O)(=O)c2ccc(Cl)cc2)cc1 | 
0.071 | 0.52 | 7 | CCN(CC)c1ccc(CN(Cc2ccccc2)S(=O)(=O)c2ccc(C(C)C)cc2)cc1 | 
0.066 | 1.25 | 19 | C=CCN(Cc1ccc(N(CC)CC)cc1)S(=O)(=O)c1ccc(C)cc1 | 
0.055 | 1.4 | 25 | CCN(CC)c1ccc(CN(C2CCCCC2)S(=O)(=O)c2ccc(C(C)C)cc2)cc1 | 
0.053 | 2.3 | 43 | CCN(CC)c1ccc(CN(Cc2ccccc2)S(=O)(=O)c2ccc(C)cc2)cc1 | 
0.046 | 0.69 | 15 | CCN(CC)c1ccc(CN(Cc2ccccc2)S(=O)(=O)c2ccc(OC)cc2)cc1 | 
0.044 | 1.3 | 28 | Cc1ccc(S(=O)(=O)N(Cc2ccccc2)Cc2ccc(N3CCCCC3)cc2)cc1 | 
0.036 | 0.5 | 14 | CCN(CC)c1ccc(CN(C2CCCC2)S(=O)(=O)c2ccc(C)cc2)cc1 | 
0.034 | 0.56 | 16 | CCN(CC)c1ccc(CN(CC2CCCCC2)S(=O)(=O)c2ccc(C)cc2)cc1 | 
0.032 | 0.59 | 18 | COc1ccc(S(=O)(=O)N(Cc2ccc(N3CCCCC3)cc2)c2ccccc2)cc1 | EC50 (Cannabinoid receptor 2 [2]): 0.049 µM
0.031 | 1.3 | 42 | CCN(CC)c1ccc(CN(Cc2ccco2)S(=O)(=O)c2ccc(C(C)C)cc2)cc1 | 
0.03 | 2 | 66 | CCN(CC)c1ccc(CN(c2ccccc2)S(=O)(=O)c2ccc(C(C)C)cc2)cc1 | 
0.02 | 0.84 | 42 | CCN(CC)c1ccc(CN(Cc2ccco2)S(=O)(=O)c2ccc(OC)cc2)cc1 | 
0.018 | 0.21 | 12 | CCN(CC)c1ccc(CN(C2CCCCC2)S(=O)(=O)c2ccc(C)cc2)cc1 | 
0.014 | 0.34 | 24 | CCN(CC)c1ccc(CN(c2ncc(C)s2)S(=O)(=O)c2ccc(C)cc2)cc1 | 
0.014 | 0.61 | 44 | CCN(CC)c1ccc(CN(Cc2cccs2)S(=O)(=O)c2ccc(C)cc2)cc1 | 
0.0095 | 0.57 | 60 | CCN(CC)c1ccc(CN(Cc2ccco2)S(=O)(=O)c2ccc(C)cc2)cc1 | 
0.0054 | 0.5 | 92 | CCN(CC)c1ccc(CN(c2ccccc2)S(=O)(=O)c2ccc(OC)cc2)cc1 | Activity (Mus musculus): Active; EC50 (Cannabinoid receptor 2 [2]): 0.0025 µM
0.004 | 0.6 | 120 | CCN(CC)c1ccc(CN(c2ncc(C)s2)S(=O)(=O)c2ccc(OC)cc2)cc1 | Activity (Mus musculus): Active; EC50 (Cannabinoid receptor 2 [2]): 0.073 µM
